{"source": "ChEMBL document CHEMBL3797104", "about": "“Triazole tethered C5-curcuminoid-coumarin based molecular hybrids as novel antitubulin agents: Design, synthesis, biological investigation and docking studies” (Eur J Med Chem, 2016)", "key": {"[1]": {"experiment": "Cytotoxicity against human COLO205 cells after 48 hrs by SRB assay", "format": "functional, cell-based", "conditions": "COLO 205, 48 h", "procedure,_shortened": "(§1)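 SRB assay in 96-well plates. Cells were seeded and grown 24 h at 37 °C in a CO2 incubator, then given test material in complete medium for a further 48 h. Cells were fixed with cold 50% TCA for 1 h at 4 °C, stained 30 min with 0.4% SRB in 1% acetic acid, and washed with […]. IC50 was taken from multi-concentration testing, run only for hybrids giving >70% inhibition at 50 µM in at least one line.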"}, "[2]": {"experiment": "Cytotoxicity against human HCT116 cells after 48 hrs by SRB assay", "format": "functional, cell-based", "conditions": "HCT-116, 48 h", "procedure,_shortened": "as §1"}, "[3]": {"experiment": "Cytotoxicity against human THP1 cells after 48 hrs by SRB assay", "format": "functional, cell-based", "conditions": "THP-1, 48 h", "procedure,_shortened": "as §1"}, "Tubulin": {"target": "Tubulin", "experiment": "Inhibition of tubulin (unknown origin) polymerization measured after 1 hr by ELISA plate reader analysis", "format": "protein-complex assay, Homo sapiens", "procedure,_shortened": "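Kit-based turbidity assay using tubulin (10 mg in general tubulin buffer with GTP). Compounds were diluted from DMSO stocks, preincubated 2 min at 37 °C in general tubulin buffer, then tubulin diluted in polymerization buffer (general and glycerol tubulin buffers plus GTP) was added. Absorbance at 340 nm was read after 1 h at 37 °C.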"}, "[4]": {"experiment": "Cytotoxicity against human PC3 cells assessed as growth inhibition at 50 uM after 48 hrs by SRB assay", "format": "functional", "conditions": "PC-3, 48 h, read-out: GI", "procedure,_shortened": "(§2)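 Single-concentration screen at 50 µM. Cells grew 24 h at 37 °C, then had 48 h exposure in complete medium.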"}, "[5]": {"experiment": "Cytotoxicity against human HCT116 cells assessed as growth inhibition at 50 uM after 48 hrs by SRB assay", "format": "functional", "conditions": "HCT-116, 48 h, read-out: GI", "procedure,_shortened": "as §2"}, "[6]": {"experiment": "Cytotoxicity against human THP1 cells assessed as growth inhibition at 50 uM after 48 hrs by SRB assay", "format": "functional", "conditions": "THP-1, 48 h, read-out: GI", "procedure,_shortened": "as §2"}, "[7]": {"experiment": "Cytotoxicity against human COLO205 cells assessed as growth inhibition at 50 uM after 48 hrs by SRB assay", "format": "functional", "conditions": "COLO 205, 48 h, read-out: GI", "procedure,_shortened": "as §2"}}, "data": [{"smiles": "COc1ccc(/C=C/C(=O)/C=C/c2ccc(OCc3cn(CCOc4cc(=O)oc5ccccc45)nn3)c(OC)c2)cc1OC", "values": [{"measurement": "IC50", "setting": "[1]", "result": 6.78, "unit": "µM"}, {"measurement": "IC50", "setting": "[2]", "result": 4.71, "unit": "µM"}, {"measurement": "IC50", "setting": "[3]", "result": 2.34, "unit": "µM"}, {"measurement": "IC50", "setting": "Tubulin", "result": 2.88, "unit": "µM"}, {"measurement": "inhibition of growth at 50 µM", "setting": "[4]", "result": 19, "unit": "%"}, {"measurement": "inhibition of growth at 50 µM", "setting": "[5]", "result": 82, "unit": "%"}, {"measurement": "inhibition of growth at 50 µM", "setting": "[6]", "result": 90, "unit": "%"}, {"measurement": "inhibition of growth at 50 µM", "setting": "[7]", "result": 80, "unit": "%"}]}, {"smiles": "COc1cc(/C=C/C(=O)/C=C/c2cc(OC)c(OC)c(OC)c2)ccc1OCc1cn(CCOc2cc(=O)oc3ccccc23)nn1", "values": [{"measurement": "IC50", "setting": "[1]", "result": 4.68, "unit": "µM"}, {"measurement": "IC50", "setting": "[2]", "result": 2.21, "unit": "µM"}, {"measurement": "IC50", "setting": "[3]", "result": 0.82, "unit": "µM"}, {"measurement": "IC50", "setting": "Tubulin", "result": 1.55, "unit": "µM"}, {"measurement": "inhibition of growth at 50 µM", "setting": "[4]", "result": 22, "unit": "%"}, {"measurement": "inhibition of growth at 50 µM", "setting": "[5]", "result": 89, "unit": "%"}, {"measurement": "inhibition of growth at 50 µM", "setting": "[6]", "result": 99, "unit": "%"}, {"measurement": "inhibition of growth at 50 µM", "setting": "[7]", "result": 86, "unit": "%"}]}, {"smiles": "COc1cc(/C=C/C(=O)/C=C/c2cccc3ccccc23)ccc1OCc1cn(CCOc2cc(=O)oc3ccccc23)nn1", "values": [{"measurement": "IC50", "setting": "[1]", "result": 9.95, "unit": "µM"}, {"measurement": "IC50", "setting": "[2]", "result": 6.54, "unit": "µM"}, {"measurement": "IC50", "setting": "[3]", "result": 4.48, "unit": "µM"}, {"measurement": "IC50", "setting": "Tubulin", "result": 7.65, "unit": "µM"}, {"measurement": "inhibition of growth at 50 µM", "setting": "[4]", "result": 20, "unit": "%"}, {"measurement": "inhibition of growth at 50 µM", "setting": "[5]", "result": 83, "unit": "%"}, {"measurement": "inhibition of growth at 50 µM", "setting": "[6]", "result": 89, "unit": "%"}, {"measurement": "inhibition of growth at 50 µM", "setting": "[7]", "result": 85, "unit": "%"}]}]}
